Data published in PMC8859974 (Journal of medicinal chemistry, 2019).

What was measured:
PA-CMG2 interaction [1] = molecular target: T1, PA-CMG2 interaction (Homo sapiens, UniProt P58335, C175A/R40C); conditions: cited from earlier work
T1 sequence (P58335 40-217 R40C/C175A): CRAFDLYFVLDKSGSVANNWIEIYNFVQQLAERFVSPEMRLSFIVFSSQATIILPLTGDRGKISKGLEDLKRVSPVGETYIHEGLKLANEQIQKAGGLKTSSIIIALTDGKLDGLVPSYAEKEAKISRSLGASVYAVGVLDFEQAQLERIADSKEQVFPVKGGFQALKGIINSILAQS

PA-CMG2 interaction [2] = molecular target: T1, PA-CMG2 interaction; test: CMG2-PA FRET assay; format: binding; conditions: for inhibitory effect on CMG2-PA interaction (in words): FRET assay
Summary of the method: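 After AF546 dispensing, 32 nM PA-AF488 solution was added and the mix incubated 4 h. Excitation 485 nm; emission 535 and 595 nm. Artifact-filtered Em595/Em535 FRET ratio was converted to % inhibition against an interaction control (100%) and an EDTA no-interaction control (0%).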

[3] = format: in vivo, mice
EA.hy926 cells = test: CellASIC microfluidic chemotactic endothelial cell migration; format: cell-based; conditions: Homo sapiens, EA.hy 926, 12 h, read-out: Best fit IC50, chemotactic endothelial cell migration
[4] = system: bFGF-induced angiogenesis; conditions: oral or intraperitoneal administration; cited from earlier work

SMILES: CCCOC(=O)c1cc(O)c(O)c(O)c1 [propyl gallate]
- inhibitory activity (PA-CMG2 interaction [1]; concentrations up to 300 μM): do not showed any inhibitory activity

SMILES: O=C(OC[C@H]1O[C@H](O[C@H]2O[C@H](COC(=O)c3ccc(O)c(O)c3O)[C@@H](OC(=O)c3ccc(O)c(O)c3O)[C@H](OC(=O)c3ccc(O)c(O)c3O)[C@H]2OC(=O)c2ccc(O)c(O)c2O)[C@@H](OC(=O)c2ccc(O)c(O)c2O)[C@@H](OC(=O)c2ccc(O)c(O)c2O)[C@@H]1OC(=O)c1ccc(O)c(O)c1O)c1ccc(O)c(O)c1O [compound 31, α,α-D-Trehalose octakis(2,3,4-trihydroxybenzoate)]
- inhibitory effect on CMG2-PA interaction (in words) (PA-CMG2 interaction [2]): did not inhibit CMG2-PA interaction

SMILES: O=C(OC[C@@H](OC(=O)c1ccc(O)c(O)c1O)[C@@H]1O[C@H](OC(=O)c2ccc(O)c(O)c2O)[C@H](OC(=O)c2ccc(O)c(O)c2O)[C@H]1OC(=O)c1ccc(O)c(O)c1O)c1ccc(O)c(O)c1O [compound 15, α-D-Galactofuranose pentakis(2,3,4-trihydroxybenzoate)]
- IC50 (PA-CMG2 interaction [2]): > 10000 nM

SMILES: O=C(OC[C@H]1O[C@@H](OC(=O)c2cc(O)c(O)c(O)c2)[C@@H](OC(=O)c2cc(O)c(O)c(O)c2)[C@@H](OC(=O)c2cc(O)c(O)c(O)c2)[C@@H]1OC(=O)c1cc(O)c(O)c(O)c1)c1cc(O)c(O)c(O)c1 [compound 8, 1,2,3,4,6-penta-O-galloyl-β-D-mannopyranose]
- weight loss ([3]; 10 mg/kg intraperitoneally, compared to vehicle-treated control animals): no significant weight loss
- signs of toxicity (weight loss, hunched posture, behavioral abnormalities) ([3]; treated mice): no obvious signs of toxicity
- IC50 (EA.hy926 cells): 365 ± 129 nM
- affinity for CMG2 relative to the glucose prototype PGG (PA-CMG2 interaction [2]; FRET based binding assay): up to 10 x

SMILES: O=C(O[C@@H]1OC[C@@H](OC(=O)c2cc(O)c(O)c(O)c2)[C@@H](OC(=O)c2cc(O)c(O)c(O)c2)[C@H]1OC(=O)c1cc(O)c(O)c(O)c1)c1cc(O)c(O)c(O)c1 [compound 10]
- inhibitory effect on CMG2-PA interaction (in words) (PA-CMG2 interaction [2]): no inhibitory effect

SMILES: O=C(OC[C@H]1O[C@H](O[C@H]2O[C@H](COC(=O)c3cc(O)c(O)c(O)c3)[C@@H](OC(=O)c3cc(O)c(O)c(O)c3)[C@H](OC(=O)c3cc(O)c(O)c(O)c3)[C@H]2OC(=O)c2cc(O)c(O)c(O)c2)[C@@H](OC(=O)c2cc(O)c(O)c(O)c2)[C@@H](OC(=O)c2cc(O)c(O)c(O)c2)[C@@H]1OC(=O)c1cc(O)c(O)c(O)c1)c1cc(O)c(O)c(O)c1 [compound 27, α,α-D-Trehalose octakis(3,4,5-trihydroxybenzoate)]
- inhibitory effect on CMG2-PA interaction (in words) (PA-CMG2 interaction [2]): did not inhibit CMG2-PA interaction

SMILES: O=C(O[C@@H]1OC[C@@H](OC(=O)c2ccc(O)c(O)c2O)[C@@H](OC(=O)c2ccc(O)c(O)c2O)[C@H]1OC(=O)c1ccc(O)c(O)c1O)c1ccc(O)c(O)c1O [compound 23, β-D-Ribopiranose tetrakis(2,3,4-trihydroxybenzoate)]
- inhibitory effect on CMG2-PA interaction (in words) (PA-CMG2 interaction [2]): no inhibitory effect

SMILES: O=C(OC[C@H]1O[C@H](O[C@H]2[C@H](OC(=O)c3cc(O)c(O)c(O)c3)[C@@H](OC(=O)c3cc(O)c(O)c(O)c3)[C@H](OC(=O)c3cc(O)c(O)c(O)c3)O[C@@H]2COC(=O)c2cc(O)c(O)c(O)c2)[C@H](OC(=O)c2cc(O)c(O)c(O)c2)[C@@H](OC(=O)c2cc(O)c(O)c(O)c2)[C@@H]1OC(=O)c1cc(O)c(O)c(O)c1)c1cc(O)c(O)c(O)c1 [compound 25, β-D-Maltose octakis(3,4,5-trihydroxybenzoate)]
- inhibitory effect on CMG2-PA interaction (in words) (PA-CMG2 interaction [2]): did not inhibit CMG2-PA interaction

SMILES: O=C(OC[C@H]1O[C@@H](OC(=O)c2cc(O)c(O)c(O)c2)[C@H](OC(=O)c2cc(O)c(O)c(O)c2)[C@@H](OC(=O)c2cc(O)c(O)c(O)c2)[C@@H]1OC(=O)c1cc(O)c(O)c(O)c1)c1cc(O)c(O)c(O)c1 [compound 1, 1,2,3,4,6-penta-O-galloyl-ß-D-glucopyranose]
- angiogenesis in the mouse corneal micropocket assay [4]: inhibits angiogenesis
- IC50 of binding to CMG2 (PA-CMG2 interaction [1]): submicromolar

SMILES: O=C(O[C@H]1OC[C@@H](OC(=O)c2ccc(O)c(O)c2O)[C@@H](OC(=O)c2ccc(O)c(O)c2O)[C@H]1OC(=O)c1ccc(O)c(O)c1O)c1ccc(O)c(O)c1O [compound 22, α-D-Ribopiranose tetrakis(2,3,4-trihydroxybenzoate)]
- inhibitory effect on CMG2-PA interaction (in words) (PA-CMG2 interaction [2]): no inhibitory effect
